Experimental data taken from ChEMBL document CHEMBL4014335, “Activation of Phenyl 4-(2-Oxo-3-alkylimidazolidin-1-yl)benzenesulfonates Prodrugs by CYP1A1 as New Antimitotics Targeting Breast Cancer Cells” (J Med Chem, 2017).

Experiments:
HT-29 = experiment: Antiproliferative activity against human HT-29 cells after 48 hrs by SRB assay; assay type: functional, cell-based; conditions: HT-29, 48 h
How it was run: (§1)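 SRB assay run as in the NCI screen with slight modifications. Seeding: HT-29 5.0 x 10^3, M21 3.5 x 10^3, MCF7 7.5 x 10^3 cells; cells preincubated 24 h. Drug in DMSO added at 0.75 to 1.0 x 10^5 nM for 48 h. TCA fixation, sulforhodamine B staining, absorbance 530-565 nm. At least two experiments in triplicate; runs accepted only when relative SD < 10%.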

M21 = experiment: Antiproliferative activity against human M21 cells after 48 hrs by SRB assay; assay type: functional, cell-based; conditions: M21, 48 h; how it was run: as §1
MCF7 = experiment: Antiproliferative activity against human MCF7 cells after 48 hrs by SRB assay; assay type: functional, cell-based; conditions: MCF7, 48 h; how it was run: as §1
[1] = Selectivity ratio of IC50 for human HT-29 cells to IC50 for human MCF7 cells; assay type: functional
How it was run: (§2)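 Ratio is IC50 in reference line over IC50 in sensitive line. […] Cells in DMEM with 5% calf serum at 37 °C. At least two experiments, triplicate cultures; assay accepted when relative SD < 10%.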

[2] = Selectivity ratio of IC50 for human M21 cells to IC50 for human MCF7 cells; assay type: functional; how it was run: as §2

IC50 (HT-29) [µM] | IC50 (MCF7) [µM] | SMILES | IC50 (M21) [µM] | Ratio IC50 [1] | Ratio IC50 [2]
35 | 2.5 | CCCCN1CCN(c2ccc(S(=O)(=O)Oc3ccc(OC)cc3)cc2)C1=O | > 100 | 14 | >39
4.3 | 3.5 | CCN1CCN(c2ccc(S(=O)(=O)Oc3cc(OC)cc(OC)c3)cc2)C1=O | 4.2 | 1.2 | 1.2
4.3 | 5.1 | Cc1cccc(OS(=O)(=O)c2ccc(N3CCN(C)C3=O)cc2)c1 | 2.3 | 0.9 | 0.5
23 | 33 | CCCN1CCN(c2ccc(S(=O)(=O)Oc3ccc(F)cc3)cc2)C1=O | 14 | 0.7 | 0.4
2.5 | 3 | COc1cccc(OS(=O)(=O)c2ccc(N3CCN(C)C3=O)cc2)c1 | 1.6 | 0.8 | 0.6
3 | 2.5 | Cc1ccc(OS(=O)(=O)c2ccc(N3CCN(C)C3=O)cc2)c(C)c1 | 1.8 | 1.2 | 0.7
> 100 | 95 | COc1ccc(OS(=O)(=O)c2ccc(N3CCN(C)C3=O)cc2)cc1 | > 100 | >1.1 | >1.1
0.59 | 0.56 | CN1CCN(c2ccc(S(=O)(=O)Oc3cccc(I)c3)cc2)C1=O | 0.4 | 1.1 | 0.7
22 | 14 | CCN1CCN(c2ccc(S(=O)(=O)Oc3cccc(OC)c3)cc2)C1=O | 7 | 1.6 | 0.5
76 | 0.31 | CCCCN1CCN(c2ccc(S(=O)(=O)Oc3cccc(F)c3)cc2)C1=O | > 100 | 250 | >320
